Results as given in ChEMBL document CHEMBL4359867, “Design, synthesis and biological evaluation of novel 4-anilinoquinazoline derivatives as hypoxia-selective EGFR and VEGFR-2 dual inhibitors” (Eur J Med Chem, 2019).
Calls of active or inactive are those of the source. The rule behind the calls is not given here.

What was measured:
[1] = target: Vascular endothelial growth factor receptor 2 (Homo sapiens, UniProt P35968); assay: Inhibition of N-terminal GST-tagged human VEGFR2 cytoplasmic domain (790 to 1356 residues) expressed in baculovirus expression system using FAM-22 peptide as substrate incubated for 10 mins followed by substrate addition by caliper method
Sequence of Vascular endothelial growth factor receptor 2 (P35968 whole entry, the tested form may be a part): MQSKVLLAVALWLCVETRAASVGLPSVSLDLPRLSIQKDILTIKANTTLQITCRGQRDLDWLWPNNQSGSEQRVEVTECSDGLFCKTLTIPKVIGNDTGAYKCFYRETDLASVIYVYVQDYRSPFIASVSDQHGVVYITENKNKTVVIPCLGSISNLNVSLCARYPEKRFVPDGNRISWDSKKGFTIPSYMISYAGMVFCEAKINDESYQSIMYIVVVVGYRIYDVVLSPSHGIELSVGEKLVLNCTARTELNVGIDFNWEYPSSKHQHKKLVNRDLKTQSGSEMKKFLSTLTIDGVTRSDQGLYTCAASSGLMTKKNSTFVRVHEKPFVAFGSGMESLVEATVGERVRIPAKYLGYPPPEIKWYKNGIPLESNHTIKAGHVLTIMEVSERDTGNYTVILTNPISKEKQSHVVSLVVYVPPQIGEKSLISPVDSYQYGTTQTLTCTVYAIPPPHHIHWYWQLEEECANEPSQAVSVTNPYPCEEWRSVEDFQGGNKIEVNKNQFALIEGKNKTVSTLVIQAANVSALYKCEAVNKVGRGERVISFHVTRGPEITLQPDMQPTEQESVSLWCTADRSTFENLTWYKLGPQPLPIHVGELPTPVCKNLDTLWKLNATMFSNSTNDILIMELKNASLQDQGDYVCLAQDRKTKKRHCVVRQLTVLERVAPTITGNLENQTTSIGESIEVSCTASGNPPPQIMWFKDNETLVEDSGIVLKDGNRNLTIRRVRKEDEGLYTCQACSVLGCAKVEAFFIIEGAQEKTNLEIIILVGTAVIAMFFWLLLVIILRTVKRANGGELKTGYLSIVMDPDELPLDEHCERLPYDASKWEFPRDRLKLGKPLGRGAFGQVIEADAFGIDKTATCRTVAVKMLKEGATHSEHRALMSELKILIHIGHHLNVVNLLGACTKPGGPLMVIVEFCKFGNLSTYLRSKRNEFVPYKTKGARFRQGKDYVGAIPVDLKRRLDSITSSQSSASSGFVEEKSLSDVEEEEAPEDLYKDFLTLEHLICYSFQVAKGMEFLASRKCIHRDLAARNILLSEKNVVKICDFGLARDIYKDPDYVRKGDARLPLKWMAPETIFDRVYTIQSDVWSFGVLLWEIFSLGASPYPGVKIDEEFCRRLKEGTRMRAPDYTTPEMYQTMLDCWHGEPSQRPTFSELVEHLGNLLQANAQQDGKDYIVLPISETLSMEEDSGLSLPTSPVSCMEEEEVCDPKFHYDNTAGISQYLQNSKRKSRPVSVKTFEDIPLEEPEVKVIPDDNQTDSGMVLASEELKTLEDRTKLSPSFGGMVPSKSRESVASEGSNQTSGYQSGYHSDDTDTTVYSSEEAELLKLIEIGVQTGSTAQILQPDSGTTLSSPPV
Procedure, shortened: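 Compounds (DMSO stocks 40 μM–0.2 nM, ten levels) tested in duplicate. Enzyme preincubated with compound 10 min at room temperature, then FAM-P22 peptide/ATP added and incubated at 28 °C. Stopped with EDTA-containing buffer. IC50 obtained by four-parameter Hill fit; staurosporine as reference.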

[2] = tested on: A549; assay: Antiproliferative activity against human A549 cells assessed as inhibition of cell growth at 0.5 uM after 48 hrs under hypoxic condition (200 uM CoCl2) by CCk-8 assay relative to control (reference value: 59.94%); type: functional
Procedure, shortened: (§1)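 RPMI-1640 with 10% fetal calf serum. Compounds dissolved in DMSO. Hypoxia produced chemically with cobalt(II) chloride; normoxic wells received no CoCl2. Viability read by CCK-8 (WST-8) at 450 nm, and inhibition ratio calculated against untreated control.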

[3] = tested on: NCI-H446; assay: Antiproliferative activity against human NCI-H446 cells assessed as inhibition of cell growth at 0.5 uM after 48 hrs under hypoxic condition (200 uM CoCl2) by CCk-8 assay relative to control (reference value: 65.84%); type: functional; procedure, shortened: as §1
[4] = tested on: NCI-H446; assay: Antiproliferative activity against human NCI-H446 cells assessed as hypoxic sensitive enhancement ratio in presence of Cocl2 under irradiation; type: functional
[5] = tested on: A549; assay: Antiproliferative activity against human A549 cells assessed as hypoxic sensitive enhancement ratio in presence of CoCl2; type: functional
[6] = target: Epidermal growth factor receptor (Homo sapiens, UniProt P00533); assay: Inhibition of N-terminal GST-tagged human EGFR cytoplasmic domain (669 to 1210 residues) expressed in baculovirus expression system using FAM-22 peptide as substrate incubated for 10 mins followed by substrate addition by caliper method
Sequence of Epidermal growth factor receptor (P00533 whole entry, the tested form may be a part): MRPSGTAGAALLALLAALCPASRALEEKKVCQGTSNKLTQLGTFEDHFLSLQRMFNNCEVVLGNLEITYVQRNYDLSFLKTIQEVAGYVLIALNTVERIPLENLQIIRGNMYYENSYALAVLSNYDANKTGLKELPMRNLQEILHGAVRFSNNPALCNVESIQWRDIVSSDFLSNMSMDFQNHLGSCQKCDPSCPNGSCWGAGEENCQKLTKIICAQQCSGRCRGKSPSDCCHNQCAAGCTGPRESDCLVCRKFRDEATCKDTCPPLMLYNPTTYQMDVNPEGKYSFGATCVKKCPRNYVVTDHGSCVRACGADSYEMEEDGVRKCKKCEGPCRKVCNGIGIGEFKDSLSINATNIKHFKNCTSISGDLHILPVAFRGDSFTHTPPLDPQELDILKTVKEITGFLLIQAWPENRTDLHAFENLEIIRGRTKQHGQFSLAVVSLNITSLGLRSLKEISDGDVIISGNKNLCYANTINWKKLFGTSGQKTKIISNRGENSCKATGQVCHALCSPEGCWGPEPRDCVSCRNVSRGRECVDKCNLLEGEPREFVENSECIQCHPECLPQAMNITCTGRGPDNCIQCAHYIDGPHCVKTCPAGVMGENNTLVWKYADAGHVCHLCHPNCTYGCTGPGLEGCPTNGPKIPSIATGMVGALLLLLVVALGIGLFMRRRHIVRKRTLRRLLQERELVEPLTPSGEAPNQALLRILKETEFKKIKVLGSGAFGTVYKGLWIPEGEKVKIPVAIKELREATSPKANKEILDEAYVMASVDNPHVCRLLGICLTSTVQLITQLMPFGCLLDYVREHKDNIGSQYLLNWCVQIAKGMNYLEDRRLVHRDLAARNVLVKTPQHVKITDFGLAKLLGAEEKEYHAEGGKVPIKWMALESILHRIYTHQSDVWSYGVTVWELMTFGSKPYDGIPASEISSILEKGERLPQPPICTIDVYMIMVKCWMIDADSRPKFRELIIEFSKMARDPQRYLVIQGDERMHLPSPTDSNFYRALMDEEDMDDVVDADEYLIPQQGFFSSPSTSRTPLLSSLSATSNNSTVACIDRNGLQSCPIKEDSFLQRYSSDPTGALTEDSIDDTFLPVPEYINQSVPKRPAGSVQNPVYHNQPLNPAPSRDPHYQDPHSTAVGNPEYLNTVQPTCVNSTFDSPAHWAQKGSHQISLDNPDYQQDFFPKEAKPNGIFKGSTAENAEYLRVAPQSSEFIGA

[7] = tested on: NCI-H446; assay: Antiproliferative activity against human NCI-H446 cells assessed as hypoxic sensitive enhancement ratio in presence of CoCl2; type: functional
[8] = Cytotoxicity against human NCI-H446 cells assessed as inhibition of cell growth at 0.5 uM after 48 hrs under normoxic condition by CCk-8 assay relative to control; type: cell-based; procedure, shortened: as §1
[9] = tested on: A549; assay: Antiproliferative activity against human A549 cells assessed as hypoxic sensitive enhancement ratio in presence of Cocl2 under irradiation; type: functional
[10] = tested on: NCI-H446; assay: Antiproliferative activity against human NCI-H446 cells assessed as inhibition of cell growth at 0.5 uM in hypoxia condition (200 uM CoCl2) and under irradiation at 8 Gy for 24 hrs and measured after 24 hrs by CCK8 assay (reference value: 68.77%); type: functional
[11] = tested on: A549; assay: Antiproliferative activity against human A549 cells assessed as inhibition of cell growth at 0.5 uM in hypoxia condition (200 uM CoCl2) and under irradiation at 8 Gy for 24 hrs and measured after 24 hrs by CCK8 assay (reference value: 64.135%); type: functional
[12] = Cytotoxicity against human A549 cells assessed as inhibition of cell growth at 0.5 uM after 48 hrs under normoxic condition by CCk-8 assay relative to control; type: cell-based; procedure, shortened: as §1
[13] = tested on: A549; assay: Antitumour activity against human A549 cells xenografted in Balb/c mouse assessed as tumour growth inhibition at 5 mg/kg, po administered daily and measured at day 18 relative to control; type: functional; conditions: 432 h, read-out: TGI
Procedure, shortened: (§2)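 Male BALB/c-nu mice carrying sc flank A549 xenografts (1 × 10^7 cells). Dosing began 6–7 days post-inoculation, with oral 5, 15 or 50 mg/kg daily for 18 days and 3 mice per group. Tumours measured by caliper on days 4, 6, 8, 11, 13, 15 and 18. TGI derived from volume change from dosing start relative to untreated controls.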

[14] = tested on: A549; assay: Downregulation of VEGF expression in human A549 cells at 5 uM after 24 hrs under normoxic condition by q-PCR analysis relative to control; type: cell-based; conditions: a549, 24 h
[15] = tested on: A549; assay: Antitumour activity against human A549 cells xenografted in Balb/c mouse assessed as increase in tumour volume at 10 mg/kg, po administered daily and mesured after 7 days; type: functional, organism-based
Procedure, shortened: (§3)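 Male BALB/c-nu mice, 1 × 10^7 A549 cells implanted sc in the flank. Dosing began seven days after implantation: 10 mg/kg oral, daily for 17 days, 5 mice per group, with a vehicle control group. Tumour size measured daily by caliper, with body weight and clinical signs also recorded daily. TGI calculated from volume changes relative to starting volumes versus control.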

[16] = tested on: A549; assay: Downregulation of VEGF expression in human A549 cells at 5 uM after 24 hrs under hypoxic condition by q-PCR analysis relative to control; type: functional
[17] = tested on: A549; assay: Antitumour activity against human A549 cells xenografted in po dosed Balb/c mouse assessed as tumour growth inhibition administered daily for 18 days and […]; type: functional, organism-based
[18] = tested on: A549; assay: Antitumour activity against human A549 cells xenografted in Balb/c mouse assessed as tumour growth inhibition at 10 mg/kg, po administered daily and mesured at day 17 relative to control; type: functional; conditions: 408 h, read-out: TGI; procedure, shortened: as §3
[19] = tested on: A549; assay: Antitumour activity against human A549 cells xenografted in Balb/c mouse assessed as tumour growth inhibition at 15 mg/kg, po administered daily and measured at day 18 relative to control; type: functional; conditions: 432 h, read-out: TGI; procedure, shortened: as §2
[20] = tested on: A549; assay: Antitumour activity against human A549 cells xenografted in Balb/c mouse assessed as tumour growth inhibition at 50 mg/kg, po administered daily and measured at day 18 relative to control; type: functional; conditions: 432 h, read-out: TGI; procedure, shortened: as §2
[21] = Toxicity in Balb/c mouse xenografted with human A549 cells assessed as effect on weight loss at 10 mg/kg, po measured up to 17 days; type: organism-based; conditions: in vivo, 408 h; procedure, shortened: as §3

| Compound | IC50 [1] | IC50 [6] | inhibition (INH) [2] | inhibition (INH) [3] | Ratio [4] | Ratio [5] | Ratio [7] | inhibition at 48 h, 0.5 µM [8] | Ratio [9] | inhibition (INH) [10] | inhibition (INH) [11] | inhibition at 48 h, 0.5 µM [12] | also measured |
| --- | --- | --- | --- | --- | --- | --- | --- | --- | --- | --- | --- | --- | --- |
| COc1cc2c(Nc3ccc(Br)cc3F)ncnc2cc1OCCNC(=O)Cn1cnc([N+](=O)[O-])n1 | 86.8 nM | 43.6 nM | 72.99% | 76.34% | 0.85 | 1.19 | 1.07 | 16.8% | 0.9 | 79.03% | 80.3% | 14.9% | – |
| COc1cc2c(Nc3ccc(C)c(Br)c3)ncnc2cc1OCCNC(=O)Cn1cnc([N+](=O)[O-])n1 | 184 nM | 18.5 nM | – | – | – | – | – | – | – | – | – | – | – |
| COc1cc2c(Nc3ccc(F)cc3)ncnc2cc1OCCOCCNC(=O)Cn1cnc([N+](=O)[O-])n1 | 864 nM | 16.4 nM | 72.53% | 78.7% | 0.86 | 1.25 | 1.13 | 11.1% | 0.86 | 80.58% | 76.94% | 8.43% | – |
| COc1cc2c(Nc3ccc(Br)cc3F)ncnc2cc1OCCOCCOCCNC(=O)Cn1cnc([N+](=O)[O-])n1 | 217 nM | 4.95 nM | 74.36% | 78.81% | 0.91 | 1.2 | 1.08 | 20.4% | 0.9 | 84.92% | 80.36% | 16% | – |
| COc1cc2/c(=N/c3ccc(Br)cc3F)nc[nH]c2cc1OCC1CCN(C)CC1 [VANDETANIB] | – | – | 67.26% | 77.67% | – | – | – | – | – | 82.02% | 81.44% | – | Activity [15]: Active; inhibition in vivo at 10 mg/kg [18]: 62.1% |
| COc1cc2c(Nc3ccc(F)cc3Cl)ncnc2cc1OCCOCCOCCNC(=O)Cn1cnc([N+](=O)[O-])n1 | 2870 nM | 12.9 nM | – | – | – | – | – | – | – | – | – | – | – |
| COc1cc2c(Nc3ccc(F)cc3Cl)ncnc2cc1OCCNC(=O)Cn1cnc([N+](=O)[O-])n1 | 517 nM | 48.1 nM | – | – | – | – | – | – | – | – | – | – | – |
| COc1cc2c(Nc3ccc(F)c(F)c3)ncnc2cc1OCCOCCNC(=O)Cn1cnc([N+](=O)[O-])n1 | 1100 nM | 3.7 nM | – | – | – | – | – | – | – | – | – | – | – |

Further compounds by falling IC50 [1], results first:

| IC50 [1] | IC50 [6] | Compound | inhibition (INH) [2] | inhibition (INH) [3] | Ratio [4] | Ratio [5] | Ratio [7] | inhibition at 48 h, 0.5 µM [8] | Ratio [9] | inhibition (INH) [10] | inhibition (INH) [11] | inhibition at 48 h, 0.5 µM [12] | also measured |
| --- | --- | --- | --- | --- | --- | --- | --- | --- | --- | --- | --- | --- | --- |
| 4080 nM | 20.8 nM | COc1cc2c(Nc3ccc(F)cc3Cl)ncnc2cc1OCCOCCNC(=O)Cn1cnc([N+](=O)[O-])n1 | 69.01% | 80.31% | 0.89 | 1.17 | 1.14 | 13.9% | 0.89 | 83.35% | 77.88% | 10.3% | – |
| 1880 nM | 20 nM | COc1cc2c(Nc3ccc(F)c(F)c3)ncnc2cc1OCCOCCOCCNC(=O)Cn1cnc([N+](=O)[O-])n1 | – | – | – | – | – | – | – | – | – | – | – |
| 1200 nM | 3.11 nM | COc1cc2c(Nc3cccc(F)c3)ncnc2cc1OCCOCCNC(=O)Cn1cnc([N+](=O)[O-])n1 | – | – | – | – | – | – | – | – | – | – | – |
| 407 nM | 0.37 nM | COc1cc2c(Nc3ccc(C)c(Br)c3)ncnc2cc1OCCOCCNC(=O)Cn1cnc([N+](=O)[O-])n1 | 65.39% | 77.71% | 0.86 | 1.15 | 1.08 | 18.6% | 0.8 | 80.1% | 69.18% | 5.48% | – |
| 245 nM | 6.24 nM | COc1cc2c(Nc3ccc(C)c(Br)c3)ncnc2cc1OCCOCCOCCNC(=O)Cn1cnc([N+](=O)[O-])n1 | – | – | – | – | – | – | – | – | – | – | – |
| 67.8 nM | – | COc1cc2c(Nc3ccc(Cl)c(Cl)c3F)ncnc2cc1OCCOCCNC(=O)Cn1cnc([N+](=O)[O-])n1 | 82.25% | 77.9% | – | – | – | 20.5% | – | 85% | 80.7% | 13.8% | inhibition in vivo at 5 mg/kg [13]: 28.1%; fold change (FC) [14]: 0.1833; Activity [15]: Active; fold change (FC) [16]: 0.0037; inhibition [17]: Dose-dependent effect; inhibition in vivo at 10 mg/kg [18]: 49%; inhibition in vivo at 15 mg/kg [19]: 63.9%; inhibition in vivo at 50 mg/kg [20]: 76.3%; Activity [21]: Non-Toxic |
| 27.1 nM | 3.23 nM | COc1cc2c(Nc3ccc(Br)cc3F)ncnc2cc1OCC1CCN(C(=O)Cn2cncc2[N+](=O)[O-])CC1 | – | – | – | – | – | – | – | – | – | – | – |
